Source: PubChem BioAssay (several laboratories)
Compounds with a hit are over-represented: about 1.8% of the library has one in this group of screens.
UBC9 SUMO inh: inhibitors of human SUMOylation (UBC9) | 290,000 compounds, 0.36% hits | HTRF SUMOylation assay, SAE1/SAE2 + UBC9, in vitro | inhibition, % at 35 µM | P63279 | AID 2006; in the data active means inhibition above about 50%, passing the limit was not always enough; inconclusive means no clear call, values can overlap the other calls
SENP1 inh: blocks the human SENP1 SUMO protease catalytic domain | Q9P0U3 | recombinant SENP1 catalytic domain, CyPet-SUMO1-YPet FRET cleavage | inhibition, % at 10 µM | 360,000 compounds, 0.21% hits;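 active means inhibition at least 30% at 10 µM, raw YFP signal under a set limit, fluorescence ratio 0.5 to 1.5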;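 further: 0% = enzyme with DMSO and 100% = no enzyme wells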
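Assay system: hSENP1 catalytic domain, recombinant. Amount: SENP1 enzyme, 20 pM final. Schedule: 50 min reaction, RT, dark. Technique: FRET, CFP and YFP emission. Control set: no-enzyme wells low, DMSO-plus-enzyme wells high control.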
Rpn11 inh: blocks the human proteasome subunit Rpn11; O00487; human 26S proteasome, Ub4-pepOG fluorescence polarization; 20S core pre-blocked with epoxomicin; calls only at 20 µM; 360,000 compounds, 0.59% hits;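 active means inhibition at 20 µM, scaled to each plate's controls, above about 33%, limit read from the data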
Target sequence (O00487 whole entry, looked up): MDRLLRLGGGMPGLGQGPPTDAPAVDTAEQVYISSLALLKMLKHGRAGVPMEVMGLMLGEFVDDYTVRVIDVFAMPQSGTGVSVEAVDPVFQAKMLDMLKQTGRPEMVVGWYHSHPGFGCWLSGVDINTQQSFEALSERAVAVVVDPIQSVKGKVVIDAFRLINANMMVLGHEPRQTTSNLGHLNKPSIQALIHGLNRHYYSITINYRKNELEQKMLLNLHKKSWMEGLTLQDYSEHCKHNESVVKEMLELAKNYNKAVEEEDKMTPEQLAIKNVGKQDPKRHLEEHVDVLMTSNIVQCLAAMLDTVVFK
CSN inh: CSN deneddylation inhibition. Q92905. Purified CSN, SCF-Nedd8-OG deneddylation, fluorescence polarization. inhibition, % at 12.5 µM. 360,000 compounds, 0.38% hits. AID 651999;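 active means pattern-corrected inhibition above about 35%, with an unprinted fluorescence ratio check between 0.5 and 1.5, limit read from the data, passing the limit was not always enough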;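 further: 0% = enzyme with substrate and 100% = substrate without enzyme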
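Assay system: purified human Csn5 enzyme expressed in HEK293T cells; measure: % inhibition; also added: SCFSkp2-Nedd8OG substrate at 10 nM final; technique: fluorescence polarization; times: reaction 90 min, room temperature; medium: Tris buffer pH 7.5, NaCl, DTT, Tween-20, trehalose, ovalbumin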
TPT1 inhibitor: blocks Candida albicans tRNA 2'-phosphotransferase; recombinant caTPT1, FP RNA substrate dephosphorylation; inhibition, % at 5 µM; 300,000 compounds, 0.81% hits; AID 1962;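 active means inhibition above the mean of all tested compounds plus 3 SD, set per screening campaign, cut at about 24% in these data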;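 further: plate controls were DMSO alone for no effect and ferristatin control at 100 nM for full effect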
HNF4A DNA FP: change in binding of human HNF4 alpha to DNA | 360,000 compounds, 0.3% hits | HNF4a-FITC DNA binding, fluorescence polarization, 1 h | activity change, % at 10 µM | P41235; in the data active means activity change above about 30%, passing the limit was not always enough
Starred values were filed as active, the others as inactive; i = inactive; ? = inconclusive; · = no result shown; + = active, no number; ! = not confirmed by another sample.

SMILES	UBC9 SUMO inh	SENP1 inh	Rpn11 inh	CSN inh	TPT1 inhibitor	HNF4A DNA FP
COc1ccccc1N1CCN(S(=O)(=O)c2ccc3c(c2)oc(=O)n3C)CC1	3	0	i	-3	3	-1
COc1ccccc1C(=O)N1CCN(C(=O)c2ccncc2)CC1	-5	2	i	3	-2	-1
Fc1ccc(CN2CCN(c3ncccn3)CC2)cc1	-1	2	i	37*	1	1
COC(=O)c1ccc(C)c(NC(=O)CCSc2ccc(Cl)cc2)c1	19	-3	i	5	-4	95*
COC(=O)c1c(/N=C/NOCc2ccc(Cl)cc2)sc2c1CCN(c1ncc(C(F)(F)F)cc1Cl)C2	-23	-19	i	37*	-1	2
CCC12CN3CCN(CC(C3)/C1=N\NC(=O)c1ccc(C(C)(C)C)cc1)C2	-6	-3	i	-3	-1	2
CCCN1C(=O)/C(=C\C=C2/Sc3ccccc3N2CC)SC1=S	14	·	·	·	·	·
CC(C)N=c1scc(-c2cccs2)n1/N=C/c1ccc(O)c(O)c1O	31	13	i	4	1	-4
CCOc1ccc(C(=O)COC(C)=O)cc1	-10	1	i	-5	0	0
COc1ccccc1/C=N/NC(=O)c1ccc(CN2C(=O)c3cccc4cccc2c34)cc1	59*	-32	i	-5	1	3
C=CC[n+]1c(/C=C2\C=Cc3cc(C)ccc3N2CC)ccc2ccccc21	7	12	i	18	6	38*
O=C(N/N=C/c1ccco1)c1cc([N+](=O)[O-])cc([N+](=O)[O-])c1	-2	2	i	-9	-1	2
Cc1cc(N2CCOCC2)ccc1/C=C1\NC(=O)N(Cc2ccccc2F)C1=O	2	-39	i	-4	6	12
O=C(Nc1ccccc1)Nc1ccno1	57*	2	i	6	4	10
CC(C)n1cc(/C=N/Nc2ccc(Cl)c(C(=O)O)c2)c2ccccc21	8	6	i	40*	0	-40
Cc1cc(C)cc(NC(=S)Nc2cccc3cnccc23)c1	94	-5	i	37*	·	2
Cc1ccc(-c2nc3s/c(=C\c4ccco4)c(=O)n3n2)cc1	48	11	i	38*	3	-10
CC(C)C1C(=O)CC(c2ccccc2)NC1c1ccccc1 (stereo not given)	-15	1	i	1	-3	38*
CS(=O)(=O)Nc1ccc(C(=O)Nc2ccc(S(=O)(=O)N3CCCCC3)cc2)cc1	3	2	i	0	·	2
CN1CCCc2cc3c(C(F)(F)F)cc(=O)oc3nc21	62*	-17	i	-31	-52	-72
c1ccc2cc(N3CCCCC3)ccc2c1	·	1	i	2	·	2
CCOc1cc(Br)c(Br)c(C=Nc2ccc(NC(C)=O)cc2)c1O	7	41*	i	11	-3	-25
Cc1c(-c2ccc(F)cc2)nc(N)c(C#N)c1-c1ccco1	27	7	·	17	15	39*
Cc1cc(C)n2c(NC3CCCC3)c(-c3ccc(F)cc3)nc2n1	·	-3	·	6	·	1
Cc1nc(NC(=O)/C=C/c2ccccc2)sc1C(=O)Nc1ccc(Cl)cc1	43	0	i	2	1	-1
CCS(=O)(=O)N1N=C(c2cccc(NS(C)(=O)=O)c2)CC1c1ccc(C)cc1 (stereo not given)	7	-58	·	73*	13	159
O=S(=O)(O)c1cc2oc(-c3ccccc3)nc2c2ccccc12	·	-4	i	-2	-1	3
O=C(CSc1ccc(-c2cccs2)nn1)c1cccs1	9	1	i	3	3	3
